# What was measured:
# phospho-p38 = assay type: cell-based; details: MKP-1 immunoprecipitated from RAW cells treated with LPS and TSA 4 h
# Summary of the method: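 RAW 264.7 cells grown in DME with 10% FBS were treated with LPS plus TSA, or with control, for 4 h. Endogenous MKP-1 was immunoprecipitated from the lysates and incubated with recombinant phospho-p38 or phospho-ERK1. Remaining phosphorylation was detected by immunoblotting with phospho-p38 or phospho-ERK antibodies. The amount of phospho-substrate added was shown as an input lane.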
# MKP-1-ERα and p38 = assay: MKP-1-ERα/p38 interaction by co-immunoprecipitation in HeLa cells; assay type: cell-based; details: 4-HT, LPS and TSA 1 h
# MKP-1 and p38 = assay: MKP-1/p38 association by co-immunoprecipitation in RAW cells; assay type: cell-based, mouse; details: co-IP
# Summary of the method: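 RAW 264.7 cells were treated with LPS and/or TSA for 1 h. Lysates were immunoprecipitated with anti-p38 or anti-MKP-1, and precipitates were immunoblotted reciprocally for MKP-1 or p38. The experiment was repeated twice.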
# TNF-α = TNF-α in media of primary macrophages by ELISA; assay type: cell-based, mouse; details: TSA and LPS, 4 h, n = 2 ± SD
# Summary of the method: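 Primary peritoneal macrophages collected by PBS lavage from resting WT or MKP-1−/− mice, not thioglycolate-elicited; the mice were on a C57BL/6J background. Cells stimulated with TSA, LPS or both. After 4 h, TNF-α and IL-1β in the media were measured by ELISA; n = 2, mean ± SD.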
# p38 [1] = assay: Phospho-p38 in MEFs from MKP-1 heterozygous or KO mice; assay type: cell-based, mouse; details: LPS and TSA 30 min
# Summary of the method: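 Embryonic fibroblasts from MKP-1+/− or MKP-1−/− mice, grown in DME with 10% FBS, were treated with LPS and TSA for 30 min. Lysates were immunoblotted for phospho-p38 and total p38.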
# JNK1/2 = assay: Phosphorylation of JNK1/2 by immunoblot in RAW cells; assay type: cell-based, mouse; details: RAW cells pretreated 30 ng/ml TSA 1 h, 100 ng/ml LPS 30 min
# Summary of the method: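 RAW 264.7 cells (DME, 10% FBS) pretreated with TSA 30 ng/ml for 1 h, then LPS 100 ng/ml for 30 min. Whole-cell lysates were immunoblotted with antibodies to phosphorylated and total forms of the MAPK in question.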
# NOS2 = NOS2 protein levels by immunoblot in RAW cells; assay type: cell-based, mouse; details: RAW cells
# Summary of the method: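 RAW 264.7 cells were handled in two ways. For agonist response, cells were exposed to the TLR agonists PGN, poly(I:C), LPS or E. coli for 16 h, with or without TSA. For TSA dose-response, cells were pretreated with increasing TSA for 1 h, then given LPS 100 ng/ml for 6 h, with ERα as the blot control. In both, lysates were immunoblotted for NOS2.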
# p38 [2] = assay: Phospho-p38 in RAW cells with MKP-1 siRNA or control siRNA; assay type: cell-based, mouse
# Summary of the method: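 RAW cells stably transfected with vectors encoding hairpin siRNA against MKP-1 nucleotides 67–85 or 743–761, or a control sequence, with separate clones isolated. Knockdown was confirmed by MKP-1 immunoblot. Clones were treated with LPS and TSA, and lysates were immunoblotted for NOS2 and MAPK family members, including phospho-p38.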
# MKK3/6 = assay: Phosphorylation of MKK3/6 by immunoblot in RAW cells; assay type: cell-based, mouse; details: TSA 30 ng/ml 1 h and/or LPS 100 ng/ml 30 min
# Summary of the method: (§1)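 RAW 264.7 cells grown in DME with 10% FBS were pretreated with TSA 30 ng/ml for 1 h, then given LPS 100 ng/ml for 30 min. Lysates were immunoblotted with phospho-specific antibodies to MAPK cascade members (phospho-MKK3/6, phospho-Elk-1).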
# TNF-α, IL-6, and IL-1β = assay: Inflammatory cytokine RNA levels by Northern blotting in RAW cells; assay type: cell-based, mouse; details: RAW cells treated with LPS and TSA 4 h
# Summary of the method: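 RAW 264.7 cells (DME, 10% FBS) treated with LPS and TSA for 4 h. Total RNA was isolated with TRIZOL and analysed by Northern blotting with probes for TNF-α, IL-1β and IL-6, with GAPDH as loading control.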
# COX-2 and CXCL2 = assay: Liver COX-2 and CXCL2 expression by RT-PCR; assay type: in vivo, mouse; details: 4 h after LPS, n = 2
# Summary of the method: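 Mice were dosed with TSA each day from day −2 and challenged with LPS on day 0. Liver RNA was harvested 4 h after LPS. RT-PCR was run for TNF-α and IL-1β, or for COX-2 and CXCL2, with two mice per group.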
# Elk-1 = assay: Phosphorylation of Elk-1 by immunoblot in RAW cells; assay type: cell-based, mouse; details: TSA 30 ng/ml 1 h and/or LPS 100 ng/ml 30 min
# Summary of the method: as §1
smiles,measurement,setting,value
"CC(/C=C/C(=O)NO)=C\[C@@H](C)C(=O)c1ccc(N(C)C)cc1 [TSA, trichostatin A]",removal of phosphate from recombinant phospho-p38 by MKP-1,phospho-p38,enhances the ability of MKP-1 to remove phosphate groups from recombinant phospho-p38
same,interaction between mutant MKP-1(K57R) and p38,MKP-1-ERα and p38; MKP-1(K57R)-ERα,not able to affect the interaction between mutant MKP-1(K57R) and p38
same,interaction between MKP-1(WT) and p38,MKP-1-ERα and p38; MKP-1(WT)-ERα,increases the interaction between MKP-1(WT) and p38
same,association between p38 and MKP-1,MKP-1 and p38; LPS and TSA 1 h,increases the association between p38 and MKP-1 in cells
same,"interaction between MKP-1 and p38, TSA alone",MKP-1 and p38; TSA without LPS,"increases the interaction between MKP-1 and p38, even in the absence of LPS"
same,"suppression of TNF-α, MKP-1−/− macrophages",TNF-α,27%
same,"suppression of TNF-α, WT macrophages",TNF-α,87%
same,"phospho-p38 levels, heterozygous vs MKP-1 KO MEFs",p38 [1],"decreases phospho-p38 levels in heterozygous cells, but not in MKP-1 KO cells"
same,LPS-induced phosphorylation of JNK1/2,JNK1/2,not JNK1/2
same,"NOS2 expression activated by TLR agonists (LPS, E. coli, PGN, dsRNA)","NOS2; TLR agonist 16 h, effect of TSA",inhibits expression of NOS2 activated by each of these four TLR activators
same,NOS2 steady-state protein levels,"NOS2; TSA pretreatment 1 h, LPS 6 h",decreases NOS2 steady-state protein levels
same,"LPS-induced phospho-p38, control siRNA cells","p38 [2]; RAW cells expressing control hairpin RNA, LPS and TSA",limits this increase
same,"effect of TSA on phospho-p38, MKP-1 siRNA cells","p38 [2]; RAW cells with siRNA of MKP-1, LPS and TSA",siRNA of MKP-1 blocks the effect of TSA
same,phosphorylation of MKK3/6,MKK3/6,does not affect phosphorylation of the upstream MAPKK MKK3/6
same,expression of IL-1β,"TNF-α, IL-6, and IL-1β",inhibits
same,expression of IL-6,"TNF-α, IL-6, and IL-1β",inhibits
same,expression of TNF-α,"TNF-α, IL-6, and IL-1β",inhibits
same,COX-2 expression in liver,COX-2 and CXCL2,slightly increases
same,CXCL2 expression in liver,COX-2 and CXCL2,slightly increases
same,phosphorylation of Elk-1,Elk-1,decreases phosphorylation of p38 and Elk-1

# Source: paper PMC2413043 (The Journal of Experimental Medicine, 2008)
